Results: paper PMC3873233 (Diabetes, Metabolic Syndrome and Obesity: Targets and …, 2013)

Columns and labels:
[1] = Pharmacokinetics in DIO hamsters; type: in vivo, hamster
[2] = system: high-fat DIO C57bl/6J mice; assay: Glycemic control; type: in vivo, mouse; details: 4 weeks of treatment, 9 mg/kg oral once daily
Procedure, shortened: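 DIO C57bl/6J males on 45% kcal-fat diet for 8±2 weeks before study, diet continued. Oral dosing once daily for 4 weeks in 0.5% w/v Tween-80 + 0.5% w/v Na-CMC in water. OGTT: 6 h fast, dose, 0-min sample 15 min later, glucose 2 g/kg, tail-snip samples at 15–120 min. K-EDTA plasma; glucose by autoanalyzer, fasting insulin by rat/mouse ELISA.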

[3] = system: DIO male Golden Syrian hamsters; assay: Plasma lipid parameters in high fat-fed DIO hamsters, experiment C; type: in vivo, hamster; details: end of treatment week 5, 6 mg/kg intraperitoneal
[4] = system: DIO male Golden Syrian hamsters; assay: Oral glucose tolerance test in DIO hamsters; type: in vivo, hamster; details: TRC210258 6 mg/kg intraperitoneal, sitagliptin 3 mg/kg oral
Procedure, shortened: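 Hamsters made obese on 45% kcal-fat diet for 8±2 weeks. Double-dummy dosing: i.p. vehicle 0.9% Na-CMC + 0.1% Tween-80 in PBS pH 7.4, oral vehicle 0.5% Tween-80 + 0.5% Na-CMC in water. Oral glucose tolerance test done during treatment. Retro-orbital sampling under mild anaesthesia into K-EDTA. Plasma glucose by autoanalyzer; insulin by hamster-specific ELISA.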

[5] = Pharmacokinetics in DIO mice; type: in vivo, mouse
[6] = target: T1, human TGR5 receptor (Homo sapiens, UniProt Q8TDU6); type: cell-based
T1 sequence (Q8TDU6 1-330): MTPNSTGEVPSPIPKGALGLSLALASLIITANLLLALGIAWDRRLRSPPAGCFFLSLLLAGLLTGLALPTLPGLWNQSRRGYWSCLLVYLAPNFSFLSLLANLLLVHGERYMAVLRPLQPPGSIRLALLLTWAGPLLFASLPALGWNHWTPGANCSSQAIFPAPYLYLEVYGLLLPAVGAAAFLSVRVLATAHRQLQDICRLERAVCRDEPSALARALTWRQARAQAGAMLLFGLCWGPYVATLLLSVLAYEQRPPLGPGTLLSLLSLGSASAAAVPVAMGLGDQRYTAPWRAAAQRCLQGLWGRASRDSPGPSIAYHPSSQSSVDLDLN

[7] = system: NCI-H716 human enteroendocrine cell line; assay: TGR5-mediated GLP1 secretion; type: cell-based; details: NCI-H716 cells, 1 hour, in presence of 0.05% sitagliptin; versus vehicle
Procedure, shortened: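 NCI-H716 human enteroendocrine cells exposed 1 h to vehicle, test compound or lithocholic acid (positive control), with 0.05% DPP-4 inhibitor sitagliptin present. Active GLP1 in culture supernatant measured by ELISA, expressed in pM. Two experiments, each in duplicate, averaged.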

[8] = system: DIO male Golden Syrian hamsters; assay: Oral fat tolerance test; type: in vivo, hamster; details: week 4, 6 mg/kg intraperitoneal
Procedure, shortened: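 Male Golden Syrian hamsters fed 45% kcal-fat diet for 8±2 weeks. Test compound given i.p. in 0.9% Na-CMC + 0.1% Tween-80 in PBS pH 7.4, with oral vehicle dummy. At end of week 4: 6 h fast, pre-load sample, oral olive oil 5 mL/kg, samples at 60–240 min. Retro-orbital bleeds under mild anaesthesia; K-EDTA plasma triglyceride by autoanalyzer.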

[9] = DIO hamsters, 6 mg/kg intraperitoneally, mean ± standard deviation
[10] = DIO mice, 9 mg/kg orally, mean ± standard deviation

| Compound | AUClast [1, 9] | Tmax [1, 9] | Cmax ([1]; Golden Syrian, hamster, plasma, ip, 6 mg/kg) | oral bioavailability in hamsters compared with mice ([1]; hamster, oral) | Homeostasis Model of Assessment-Insulin Resistance (HOMA-IR) [2] | improvement (reduction) in LDL cholesterol vs vehicle control [3] | improvement (reduction) in non-HDL cholesterol vs vehicle control [3] | improvement (reduction) in total cholesterol vs vehicle control [3] | improvement (reduction) in triglycerides vs vehicle control [3] | AUC(0–120 min) for insulin in oral glucose tolerance test [4] | Cmax ([5]; C57bl/6J, mouse, plasma, po, 9 mg/kg) | AUClast [5, 10] | Tmax [5, 10] | EC50 [6] | GLP1 secretion [7] | time taken to reach peak plasma triglyceride levels after oral fat loading [8] |
| --- | --- | --- | --- | --- | --- | --- | --- | --- | --- | --- | --- | --- | --- | --- | --- | --- |
| CN(C(=O)c1c(Oc2ccc(F)cc2)nc2ncccn12)c1ccc(Cl)cc1 [TRC210258, N-(4-chlorophenyl)-2-(4-fluorophenoxy)-N-methylimidazo [1,2-a] pyrimidine-3-carboxamide] | 726.2 ± 223.8 ng·h/mL | 1.5 ± 0.71 h | 78.7 ± 31.8 ng/mL | lower oral bioavailability | trend toward amelioration | 26.2% | 32% | 25.4% | 28.3% | higher | 59.4 ± 22.2 ng/mL | 525.7 ± 127.0 ng·h/mL | 2.25 ± 1.25 h | 221 nM | significant induction of GLP1 secretion | 120 min |
| N[C@@H](CC(=O)N1CCn2c(nnc2C(F)(F)F)C1)Cc1cc(F)c(F)cc1F [sitagliptin, reference compound] |  |  |  |  |  |  |  |  |  | higher |  |  |  |  |  |  |
